The values below come from ChEMBL document CHEMBL2163256, “6-(methylamino)hexane-1,2,3,4,5-pentanol 4-(((1S,2S)-1-hydroxy-2,3-dihydro-1H,1'H-[2,2-biinden]-2-yl)methyl)benzoate (PH46A): a novel small molecule with efficacy in murine models of colitis” (J Med Chem, 2012).

Data set [1] deals with Mus musculus. The data set is described as follows: Toxicity in DSS-induced colitis BALB/c mouse model assessed as overt reactions at 30 mg/kg, po qd for 7 days relative to vehicle-treated control. The class given is organism-based. Set-up: dose 30 mg/kg, route oral. The settings on record: in vivo, 168 h.
Data set [2] concerns Mus musculus. In words: Antiinflammatory activity in IL-10 -/- BALB/c mouse assessed as prevention of rectal prolapse at 300 mg/kg, po administered as divided dose 3 times a week for 9 weeks relative to vehicle-treated control. The class given is functional, organism-based. Set-up: dose 300 mg/kg. Summed up: (§1)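 IL-10−/− BALB/c-background mice, bred SPF, treated from 6−8 weeks of age by oral gavage of 300 mg/kg/week in distilled water (vehicle), Mon/Wed/Fri, for 9 weeks. Weight, rectal bleeding and prolapse monitored. At 9 weeks serum SAA was measured by sandwich ELISA. Proximal colon (1 cm) was fixed, H&E-stained and scored blinded by two observers (maximum 4). n = 9 vehicle, 11 treated; Student's t test.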

Data set [3] has as its system Mus musculus. In words: Antiinflammatory activity against po dosed DSS-induced colitis BALB/c mouse model assessed as reduction in TNFalpha level administered daily once for 7 days measured on day 7 relative to vehicle-treated control. Format: functional, organism-based. Summed up: (§2)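 DSS colitis in female BALB/c mice (5% DSS in drinking water, 7 days, daily oral dosing). At autopsy, colon remaining after histology sampling snap-frozen, stored at −20 °C, thawed, contents removed, chopped and homogenized; supernatant protein determined. IL1b, IL6 and TNFα in colon supernatant by sandwich ELISA, expressed as ng/mg. Mean ± SEM, n = 6−7.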

For data set [4], the system named is Mus musculus. In words: Antiinflammatory activity against DSS-induced colitis BALB/c mouse model assessed as reduction in IL6 level at 30 mg/kg, po qd for 7 days measured on day 7 relative to vehicle-treated control. The class given is functional, organism-based. Set-up: dose 30 mg/kg. Summed up:
as §2

The test system of data set [5] is Mus musculus. The data set is described as follows: Antiinflammatory activity in IL-10 -/- BALB/c mouse assessed as prevention of rectal bleeding at 300 mg/kg, po administered as divided dose 3 times a week for 9 weeks relative to vehicle-treated control. Set-up: dose 300 mg/kg. Format: functional, organism-based. Summed up:
as §1

Data set [6] has as its system Mus musculus. The data set is described as follows: Antiinflammatory activity against DSS-induced colitis BALB/c mouse model assessed as increase in colon lenght at 30 mg/kg, po qd for 7 days relative to vehicle-treated control. Set-up: dose 30 mg/kg. The class given is functional, organism-based. Summed up: (§3)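 Female SPF BALB/c mice, 6−8 weeks old; colitis induced by 5% DSS in tap drinking water (renewed every second day) for 7 days. Daily oral dosing for 7 days as suspension/solution in 0.5% carboxymethyl cellulose/2% Tween 80. Daily body weight; DAI per mouse each day from weight loss, occult blood and stool consistency; colon length at autopsy. Mean ± SEM, n = 6−7.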

Data set [7] deals with Mus musculus. In words: Antiinflammatory activity against DSS-induced colitis BALB/c mouse model assessed as decrease in disease activity index at 30 mg/kg, po qd for 7 days relative to vehicle-treated control. Format: functional, organism-based. Set-up: dose 30 mg/kg. An outline of the steps:
as §3

The test system of data set [8] is Mus musculus. In words: Antiinflammatory activity against DSS-induced colitis BALB/c mouse model assessed as decrease in disease activity index at 10 mg/kg, po qd for 7 days relative to vehicle-treated control. The class given is functional, organism-based. Set-up: dose 10 mg/kg. Summed up: as §3
For data set [9], the system named is Mus musculus. The data set is described as follows: Antiinflammatory activity against po dosed DSS-induced colitis BALB/c mouse model assessed as reduction in IL1b level administered daily once for 7 days measured on day 7 relative to vehicle-treated control. Format: functional, organism-based. An outline of the steps: as §2
Data set [10] relates to Mus musculus. In words: Antiinflammatory activity against po dosed DSS-induced colitis BALB/c mouse model assessed as reduction in histological colon damage score administered daily once for 7 days measured on day 7. Format: functional, organism-based. An outline of the steps:
(§4)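 After 7 days of 5% DSS with daily oral dosing, about 1 cm distal colon was fixed in 10% formaldehyde-saline, paraffin-embedded, cut into 5 μm serial sections and H&E-stained. Scoring covered cell infiltration (0−3) and extent of injury (0−3), done blinded by two independent observers.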

Data set [11] has as its system Mus musculus. The data set is described as follows: Antiinflammatory activity against po dosed DSS-induced colitis BALB/c mouse model assessed as decrease in disease activity index administered daily once for 7 days measured on day 7 relative to vehicle-treated control. The class given is functional, organism-based. An outline of the steps: as §3
The test system of data set [12] is Mus musculus. In words: Antiinflammatory activity in IL-10 -/- BALB/c mouse assessed as prevention of weight loss at 300 mg/kg, po administered as divided dose 3 times a week for 9 weeks relative to vehicle-treated control. Format: functional, organism-based. Set-up: dose 300 mg/kg. An outline of the steps: as §1
The test system of data set [13] is Mus musculus. In words: Antiinflammatory activity against DSS-induced colitis BALB/c mouse model assessed as prevention of body weight loss at 10 mg/kg, po qd for 7 days relative to vehicle-treated control. The class given is functional, organism-based. Set-up: dose 10 mg/kg. An outline of the steps:
as §3

Data set [14] concerns Mus musculus. In words: Antiinflammatory activity against po dosed DSS-induced colitis BALB/c mouse model assessed as reduction in IL6 level administered daily once for 7 days measured on day 7 relative to vehicle-treated control. The class given is functional, organism-based. An outline of the steps:
as §2

Data set [15] has as its system Mus musculus. In words: Antiinflammatory activity in IL-10 -/- BALB/c mouse assessed as reduction in histological colon damage score at 300 mg/kg, po administered as divided dose 3 times a week for 9 weeks relative to vehicle-treated control. The class given is functional, organism-based. Set-up: dose 300 mg/kg. Summed up: as §1
Data set [16] deals with Mus musculus. In words: Antiinflammatory activity against DSS-induced colitis BALB/c mouse model assessed as reduction in IL1b level at 30 mg/kg, po qd for 7 days measured on day 7 relative to vehicle-treated control. The class given is functional, organism-based. Set-up: dose 30 mg/kg. Summed up:
as §2

In data set [17] the test system is Mus musculus. The data set is described as follows: Antiinflammatory activity against po dosed DSS-induced colitis BALB/c mouse model assessed as reduction in shortening of colon administered daily once for 7 days measured on day 7 relative to vehicle-treated control. The class given is functional, organism-based. An outline of the steps: as §3
Data set [18] concerns Mus musculus. The data set is described as follows: Antiinflammatory activity against DSS-induced colitis BALB/c mouse model assessed as increase in colon lenght at 10 mg/kg, po qd for 7 days relative to vehicle-treated control. Format: functional, organism-based. Set-up: dose 10 mg/kg. Summed up: as §3
Data set [19] deals with Mus musculus. The data set is described as follows: Antiinflammatory activity against DSS-induced colitis BALB/c mouse model assessed as reduction in TNFalpha level at 30 mg/kg, po qd for 7 days measured on day 7 relative to vehicle-treated control. The class given is functional, organism-based. Set-up: dose 30 mg/kg. An outline of the steps: as §2
For data set [20], the system named is Mus musculus. The data set is described as follows: Antiinflammatory activity against DSS-induced colitis BALB/c mouse model assessed as reduction in IL6 level at 5 mg/kg, po qd for 7 days measured on day 7 relative to vehicle-treated control. Format: functional, organism-based. Set-up: dose 5 mg/kg. Summed up:
as §2

In data set [21] the test system is Mus musculus. The data set is described as follows: Antiinflammatory activity against DSS-induced colitis BALB/c mouse model assessed as reduction in TNFalpha level at 5 mg/kg, po qd for 7 days measured on day 7 relative to vehicle-treated control. Set-up: dose 5 mg/kg. The class given is functional, organism-based. An outline of the steps:
as §2

In data set [22] the test system is Mus musculus. The data set is described as follows: Antiinflammatory activity against DSS-induced colitis BALB/c mouse model assessed as decrease in disease activity index at 5 mg/kg, po qd for 7 days measured on day 7 relative to vehicle-treated control. The class given is functional. Set-up: scale not given: the % may be the effect or the level left. An outline of the steps:
as §3

Data set [23] deals with Mus musculus. The data set is described as follows: Antiinflammatory activity against DSS-induced colitis BALB/c mouse model assessed as decrease in myeloperoxidative activity at 5 mg/kg, po qd for 7 days measured on day 7 relative to vehicle-treated control. Format: functional. Set-up: scale not given: the % may be the effect or the level left. An outline of the steps:
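In the 7-day 5% DSS BALB/c colitis model with daily oral dosing, colon MPO was measured in homogenized snap-frozen colon supernatant (protein determined) by a standard method.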

In data set [24] the test system is Mus musculus. The data set is described as follows: Antiinflammatory activity against DSS-induced colitis BALB/c mouse model assessed as reduction in shortening of colon at 5 mg/kg, po qd for 7 days measured on day 7 relative to vehicle-treated control. The class given is functional. Set-up: scale not given: the % may be the effect or the level left. An outline of the steps: as §3

Data set [25] concerns Mus musculus. In words: Antiinflammatory activity against DSS-induced colitis BALB/c mouse model assessed as reduction in histological colon damage score at 5 mg/kg, po qd for 7 days measured on day 7 relative to vehicle-treated control. Format: functional. Set-up: scale not given: the % may be the effect or the level left. An outline of the steps:
as §4

Data set [26] has as its system Mus musculus. In words: Antiinflammatory activity against DSS-induced colitis BALB/c mouse model assessed as reduction in IL1b level at 5 mg/kg, po qd for 7 days measured on day 7 relative to vehicle-treated control. Format: functional, organism-based. Set-up: dose 5 mg/kg. An outline of the steps: as §2
The subject of data set [27] is Mus musculus. In words: Antiinflammatory activity against DSS-induced colitis BALB/c mouse model assessed as prevention of body weigth loss at 5 mg/kg, po qd for 7 days measured on day 7 relative to vehicle-treated control. The class given is functional. An outline of the steps:
as §3

For data set [28], the system named is Mus musculus. In words: Antiinflammatory activity against DSS-induced colitis BALB/c mouse model assessed as decrease in disease activity index at 30 mg/kg, po qd for 7 days measured on day 6 relative to vehicle-treated control. Set-up: dose 30 mg/kg. Format: functional, organism-based. An outline of the steps:
as §3

The source made the active and inactive calls. The calls are words filed in the database; no cut-off is given here.

In the case of `O=C(O)c1ccc(C[C@@]2(C3=Cc4ccccc4C3)Cc3ccccc3[C@H]2O)cc1` [listing 1 of 2 here], in [1], the Activity entry is “Non-toxic”.
With `O=C(O)c1ccc(C[C@@]2(C3=Cc4ccccc4C3)Cc3ccccc3[C@H]2O)cc1` [listing 2 of 2 here], the outcome in data set [2], in data set [5] and in [12] was inactive. The Activity result in [3], in data set [9], in data set [10], in [11], in [14] and in data set [17] was “Dose-dependent effect” in each case. For the same molecule, the result in data set [4], in data set [6], in [7], in data set [8], in [13] and in data set [15] was Active. Besides, the outcome in data set [16], in [18] and in [19] was Active.
Regarding `C[C@]12C=CC(=O)C=C1CC[C@@H]1[C@@H]2[C@@H](O)C[C@@]2(C)[C@H]1CC[C@]2(O)C(=O)CO` [PREDNISOLONE], the result in data set [20], in data set [21] and in data set [26] was Active. The Activity in [22] is 50%; in data set [23], 54%; in [24] it was 39%; in [25], 26%; in [27], 12.6%.
On to `O=C(O)c1ccc(C[C@]2(C3=Cc4ccccc4C3)Cc3ccccc3[C@@H]2O)cc1`, for which, in data set [1], the Activity entry is on record as “Non-toxic”. Moreover, the result in data set [6] and in [7] was Active. In addition, the result in [28] was inactive.
